Measurements published in ChEMBL document CHEMBL1131460, “2-substituted (2SR)-2-amino-2-((1SR,2SR)-2-carboxycycloprop-1-yl)glycines as potent and selective antagonists of group II metabotropic glutamate receptors. 2. Effects of aromatic substitution, pharmacological characterization, and bioavailability” (J Med Chem, 1998).

Legend:
Rattus norvegicus [1] = test: Area under curve was evaluated in rat brain when administered intraperitoneally at a dose of 10 mg/kg for infinite hours; assay type: ADME, organism-based; set-up: time infinity, dose 10 mg/kg, route intraperitoneal; conditions: in vivo, ip
Rattus norvegicus [2] = test: Area under curve was evaluated in rat brain when administered intravenously at a dose of 10 mg/kg for infinite hours; assay type: ADME, organism-based; set-up: time infinity, dose 10 mg/kg, route intravenous; conditions: in vivo, iv
Rattus norvegicus [3] = test: Area under curve was evaluated in rat brain when administered perorally at a dose of 100 mg/kg for 4 or 6 hours; assay type: ADME, organism-based; set-up: dose 100 mg/kg, route oral; conditions: in vivo, po
Rattus norvegicus [4] = test: Area under curve was evaluated in rat plasma when administered intraperitoneally at a dose of 10 mg/kg for infinite hours; assay type: ADME, organism-based; set-up: time infinity, dose 10 mg/kg, route intraperitoneal; conditions: in vivo, ip
Procedure, shortened: (§1)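 Male Fischer 344 rats were dosed at 10 mg/kg iv, 10 mg/kg ip, or 10 or 100 mg/kg po, with five rats per route and dose. One rat was sampled for blood and brain at each time: 0.25, 0.5, 1, 2 and 4 h after iv/ip, and 0.5, 1, 2, 4 and 6 h after po. Plasma and brain homogenates were derivatized, extracted and quantified by negative-ion chemical ionization GCMS (LOQ 100 pg/mL plasma, 1 ng/g brain).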

Rattus norvegicus [5] = test: Area under curve was evaluated in rat plasma when administered intravenously at a dose of 10 mg/kg for infinite hours; assay type: ADME, organism-based; set-up: time infinity, dose 10 mg/kg, route intravenous; conditions: in vivo, iv; procedure, shortened: as §1
Rattus norvegicus [6] = test: Area under curve was evaluated in rat plasma when administered perorally at a dose of 10 mg/kg for 4 or 6 hours; assay type: ADME, organism-based; set-up: dose 10 mg/kg, route oral; conditions: in vivo, po; procedure, shortened: as §1
Rattus norvegicus [7] = test: Area under curve was evaluated in rat plasma when administered perorally at a dose of 10 mg/kg for infinite hours; assay type: ADME, organism-based; set-up: time infinity, dose 10 mg/kg, route oral; conditions: in vivo, po; procedure, shortened: as §1
Rattus norvegicus [8] = test: Area under curve was evaluated in rat brain when administered perorally at a dose of 10 mg/kg for 4 or 6 hours; assay type: ADME, organism-based; set-up: dose 10 mg/kg, route oral; conditions: in vivo, po
[9] = Maximum concentration achieved in rat plasma when administered perorally at a dose of 10 mg/kg; assay type: ADME, organism-based; set-up: dose 10 mg/kg, route oral; conditions: po
Procedure, shortened: (§2)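 Male Fischer 344 rats dosed iv or ip at 10 mg/kg, or orally at 10 or 100 mg/kg; five rats per route and dose. Blood and brain taken from one rat per time point (0.25, 0.5, 1, 2, 4 h after iv/ip; 0.5, 1, 2, 4, 6 h after po). Plasma and brain homogenates derivatized, extracted, assayed by negative-ion chemical ionization GCMS (LOQ 100 pg/mL plasma, 1 ng/g brain).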

[10] = Maximum concentration achieved in rat brain when administered perorally at a dose of 100 mg/kg; assay type: ADME, organism-based; set-up: dose 100 mg/kg, route oral; conditions: po; procedure, shortened: as §2
[11] = Maximum concentration achieved in rat plasma when administered intraperitoneally at a dose of 10 mg/kg; assay type: ADME, organism-based; set-up: dose 10 mg/kg, route intraperitoneal; conditions: ip; procedure, shortened: as §2
[12] = Brain concentration after 0.5 hr at a dose of 10 mg/kg when administered perorally; conditions: po
[13] = Brain concentration after 2 hr at a dose of 10 mg/kg when administered perorally; conditions: po
[14] = Brain concentration after 4 hr at a dose of 10 mg/kg when administered intraperitoneally; conditions: ip
[15] = Brain concentration after 2 hr at a dose of 10 mg/kg when administered intraperitoneally; conditions: ip
[16] = Clearance rate in rat plasma when administered intravenously at a dose of 10 mg/kg; assay type: ADME, organism-based; set-up: dose 10 mg/kg, route intravenous; conditions: iv, read-out: Clp (converted); procedure, shortened: as §1
[17] = Plasma concentration after 0.5 hr at a dose of 100 mg/kg when administered perorally; conditions: po
[18] = Plasma concentration after 1 hr at a dose of 100 mg/kg when administered perorally; conditions: po
[19] = Plasma concentration after 2 hr at a dose of 10 mg/kg when administered intraperitoneally; conditions: ip
[20] = Plasma concentration after 2 hr at a dose of 10 mg/kg when administered intravenously; conditions: iv
[21] = Plasma concentration after 2 hr at a dose of 100 mg/kg when administered perorally; conditions: po
[22] = Plasma concentration after 4 hr at a dose of 10 mg/kg when administered intravenously; conditions: iv
[23] = Plasma concentration after 6 hr at a dose of 10 mg/kg when administered perorally; conditions: po
[24] = Time of maximum concentration achieved in rat brain when administered intravenously at a dose of 10 mg/kg; assay type: ADME, organism-based; set-up: dose 10 mg/kg, route intravenous; conditions: iv; procedure, shortened: as §2
[25] = Time of maximum concentration achieved in rat plasma when administered perorally at a dose of 100 mg/kg; assay type: ADME, organism-based; set-up: dose 100 mg/kg, route oral; conditions: po; procedure, shortened: as §2
[26] = Time of maximum concentration achieved in rat plasma when administered perorally at a dose of 10 mg/kg; assay type: ADME, organism-based; set-up: dose 10 mg/kg, route oral; conditions: po; procedure, shortened: as §2
[27] = Half-life in rat plasma when administered intravenously at a dose of 10 mg/kg; assay type: ADME, organism-based; set-up: dose 10 mg/kg, route intravenous; conditions: iv; procedure, shortened: as §1
[28] = Half-life in rat plasma when administered intraperitoneally at a dose of 10 mg/kg; assay type: ADME, organism-based; set-up: dose 10 mg/kg, route intraperitoneal; conditions: ip; procedure, shortened: as §1
[29] = Time of maximum concentration achieved in rat brain when administered intraperitoneally at a dose of 10 mg/kg; assay type: ADME, organism-based; set-up: dose 10 mg/kg, route intraperitoneal; conditions: ip; procedure, shortened: as §2
[30] = Plasma concentration after 1 hr at a dose of 10 mg/kg when administered intravenously; conditions: iv
[31] = Plasma concentration after 6 hr at a dose of 100 mg/kg when administered perorally; conditions: po
[32] = Time of maximum concentration achieved in rat brain when administered perorally at a dose of 100 mg/kg; assay type: ADME, organism-based; set-up: dose 100 mg/kg, route oral; conditions: po; procedure, shortened: as §2
in vivo [33] = conditions: brain, iv, 10 mg/kg
in vivo [34] = conditions: brain, ip, 10 mg/kg
in vivo [35] = conditions: brain, iv, 10 mg/kg; remark: listed apart in the source
Rattus norvegicus [36] = test: Volume of distribution in rat plasma when administered intravenously at a dose of 10 mg/kg; conditions: in vivo, iv

For `N[C@](CC1c2ccccc2Oc2ccccc21)(C(=O)O)[C@H]1C[C@@H]1C(=O)O`, which AUC (Rattus norvegicus [1]) is on record?
Its AUC is 1790 ng·h/mL.

What about the AUC (Rattus norvegicus [2]) of the same molecule?
Its AUC is 1840 ng·h/mL.

What about the AUC (Rattus norvegicus [3]) of the same molecule?
The AUC was 120 ng·h/mL.

And the AUC (Rattus norvegicus [4])?
The AUC was 12800 ng·h/mL.

What about the AUC (Rattus norvegicus [5]) of the same molecule?
The AUC was 8400 ng·h/mL.

And the AUC (Rattus norvegicus [6])?
The AUC was 217 ng·h/mL.

And the AUC (Rattus norvegicus [7])?
The AUC was 284 ng·h/mL.

What about the AUC (Rattus norvegicus [8]) of the same molecule?
Its AUC is 26.4 ng·h/mL.

What about the Cmax [9] of the same molecule?
Its Cmax is 64.1 ng/mL.

What about the Cmax [10] of the same molecule?
Its Cmax is 30 ng/g.

And the Cmax [11]?
The Cmax was 14300 ng/mL.

What about the concentration at 0.5 h [12] of the same molecule?
The concentration at 0.5 h was 1.7 ng/g.

And the concentration at 2 h [13]?
Its concentration at 2 h is 3 ng/g.

And the concentration at 4 h [14]?
The concentration at 4 h was 149 ng/g.

What about the concentration at 2 h [15] of the same molecule?
Its concentration at 2 h is 202 ng/g.

What about the clearance [16] of the same molecule?
Its clearance is 19.8 mL/min/kg.

And the concentration at 0.5 h [17]?
The concentration at 0.5 h was 197 ng/mL.

And the concentration at 1 h [18]?
Its concentration at 1 h is 475 ng/mL.

And the concentration at 2 h [19]?
The concentration at 2 h was 1120 ng/mL.

And the concentration at 2 h [20]?
Its concentration at 2 h is 845 ng/mL.

And the concentration at 2 h [21]?
The concentration at 2 h was 420 ng/mL.

And the concentration at 4 h [22]?
Its concentration at 4 h is 35.9 ng/mL.

What about the concentration at 6 h [23] of the same molecule?
The concentration at 6 h was 17.5 ng/mL.

What about the Tmax [24] of the same molecule?
The Tmax was 30 min.

And the Tmax [25]?
The Tmax was 60 min.

What about the Tmax [26] of the same molecule?
The Tmax was 30 min.

What about the half-life [27] of the same molecule?
The half-life was 28.8 min.

What about the half-life [28] of the same molecule?
Its half-life is 26.4 min.

What about the Tmax [29] of the same molecule?
Its Tmax is 30 min.

What about the concentration at 1 h [30] of the same molecule?
Its concentration at 1 h is 2440 ng/mL.

And the concentration at 6 h [31]?
Its concentration at 6 h is 102 ng/mL.

And the Tmax [32]?
The Tmax was 360 min.

And the concentration at 1 h (in vivo [33])?
Its concentration at 1 h is 188 ng/g.

What about the concentration at 0.25 h (in vivo [34]) of the same molecule?
Its concentration at 0.25 h is 211 ng/g.

And the concentration at 0.25 h (in vivo [35])?
The concentration at 0.25 h was 234 ng/g.

And the Vd (Rattus norvegicus [36])?
The Vd was 0.83 L/kg.
